According to PMC4360665 (CPT: Pharmacometrics & Systems Pharmacology, 2015):
Several values for one entry are separate records, joined by “and”; a condition that tells them apart may be missing. Equal values may be shown once. Read-outs that look alike come from different tables or passages of the source.

Legend:
[1] = assay type: in vivo, human; details: for Mean sirolimus oral clearance: allometrically scaled (0.75, 70 kg)
In short: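 Oral dosing began at 0.8 mg/m2 twice daily, then adjusted to trough targets of 10 to 15 ng/ml. Concentrations were drawn at 8–14 days, then every 2 weeks (LLOQ 1.0 ng/ml). First-4-week samples (1–3 per patient) fed a Bayesian one-compartment estimator with pediatric neurofibromatosis priors, estimating clearance only. Clearances were scaled allometrically (exponent 0.75, 70 kg), and an Emax fit against age gave CLmatured and Age50.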

[2] = tested on: CYP3A; assay type: in vitro ADME, human; details: ketoconazole at 1 µM; nine individual pediatric liver microsomes aged 1 month to 4 years; mean ± SD
In short: (§1)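 Substrate depletion of the test compound in nine individual pediatric liver microsomes in 100 mM potassium phosphate (pH 7.4) at 37°C, with and without CYP-selective inhibitor (1 µM; ketoconazole for CYP3A, montelukast for CYP2C8). NADPH regenerating system starts the reaction (t=0). Serial aliquots are extracted with methanol/ZnSO4 plus internal standard and analysed by online SPE-LC-MS/MS. kel comes from the log %-remaining vs time slope. % contribution is calculated from kel with and without inhibitor.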

[3] = molecular target: T1, CYP2C8 (Homo sapiens, UniProt P10632); assay type: in vitro ADME; details: montelukast at 1 µM; nine individual pediatric liver microsomes aged 1 month to 4 years; mean ± SD
T1 sequence (P10632 1-490): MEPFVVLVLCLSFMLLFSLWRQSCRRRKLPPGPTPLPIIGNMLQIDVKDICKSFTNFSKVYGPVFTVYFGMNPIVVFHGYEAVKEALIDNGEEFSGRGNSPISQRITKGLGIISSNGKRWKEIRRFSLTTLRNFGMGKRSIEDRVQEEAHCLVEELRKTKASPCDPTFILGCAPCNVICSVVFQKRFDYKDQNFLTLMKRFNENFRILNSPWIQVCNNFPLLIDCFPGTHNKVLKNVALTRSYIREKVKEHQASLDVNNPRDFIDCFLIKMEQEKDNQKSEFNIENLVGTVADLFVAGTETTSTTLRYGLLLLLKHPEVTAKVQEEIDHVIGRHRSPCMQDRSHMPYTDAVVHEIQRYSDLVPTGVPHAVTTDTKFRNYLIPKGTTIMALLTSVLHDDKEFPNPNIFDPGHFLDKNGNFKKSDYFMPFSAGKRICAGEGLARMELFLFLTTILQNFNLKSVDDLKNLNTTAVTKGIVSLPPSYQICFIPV
In short: as §1

[4] = molecular target: recombinant CYP3A7 (Homo sapiens, UniProt P24462); experiment: Substrate depletion assay with recombinant CYP3A7; assay type: in vitro ADME
In short: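 Recombinant CYP3A7 (with reductase and cytochrome b5) was brought to 0.4 mg/ml protein with blank microsomes and incubated with sirolimus in 100 mM potassium phosphate, pH 7.4, at 37°C with shaking. NADPH regenerating system started the reaction (t = 0), with aliquots taken at serial times. Sirolimus remaining was measured by on-line SPE–HPLC–MS/MS against an internal standard. The slope of log % remaining versus time was converted to CLint per pmol CYP.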

[5] = tested on: P-glycoprotein (MDR1/ABCB1); details: cited from earlier work

Chain of recombinant CYP3A7 (P24462 whole entry): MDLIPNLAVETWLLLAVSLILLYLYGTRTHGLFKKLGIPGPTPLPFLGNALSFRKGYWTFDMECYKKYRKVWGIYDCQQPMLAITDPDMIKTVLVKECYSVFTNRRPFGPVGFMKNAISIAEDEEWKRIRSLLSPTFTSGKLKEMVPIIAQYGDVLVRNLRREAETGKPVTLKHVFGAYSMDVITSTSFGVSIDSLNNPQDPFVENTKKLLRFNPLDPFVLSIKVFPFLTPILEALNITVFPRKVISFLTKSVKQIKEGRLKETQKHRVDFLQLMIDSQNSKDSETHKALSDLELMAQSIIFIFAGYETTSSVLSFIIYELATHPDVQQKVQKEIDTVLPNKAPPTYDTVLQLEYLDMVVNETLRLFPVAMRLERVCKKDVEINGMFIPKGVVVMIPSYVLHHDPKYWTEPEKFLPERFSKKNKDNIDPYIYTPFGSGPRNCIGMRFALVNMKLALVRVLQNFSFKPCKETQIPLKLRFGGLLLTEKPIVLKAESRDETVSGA

SMILES: CO[C@H]1C[C@@H]2CC[C@@H](C)[C@@](O)(O2)C(=O)C(=O)N2CCCC[C@H]2C(=O)O[C@H]([C@H](C)C[C@@H]2CC[C@@H](O)[C@H](OC)C2)CC(=O)[C@H](C)/C=C(\C)[C@@H](O)[C@@H](OC)C(=O)[C@H](C)C[C@H](C)/C=C/C=C/C=C/1C [sirolimus]
- Mean sirolimus oral clearance ([1]; age group 1 year (≥1, <2), n=5): 17 ± 4 L/h
- Mean sirolimus oral clearance ([1]; age group 1–8 months (<1), n=9): 11 ± 3 L/h
- Mean sirolimus oral clearance ([1]; age group 2 years (≥2, <3), n=3): 21 ± 3 L/h
- Mean sirolimus oral clearance ([1]; age group 3–18 years (≥3), n=27): 18 ± 6 L/h
- Observed CLmatured ([1]; clinical clearance estimates, patients 1 months to 3 years, n = 20, Emax model): 19.4 ± 2.2 L/h/70 kg
- % of Contribution of CYP3A to sirolimus metabolism [2]: 95.8% and 95.8±4.8%
- % of Contribution of CYP2C8 to sirolimus metabolism [3]: less than 10% and 8.5±4.3%
- fold lower CLint of CYP3A7 than reported CYP3A4 activity ([4]; CYP3A4 value from ref 17): 30 fold
- fold lower CLint of CYP3A7 than reported CYP3A5 activity ([4]; CYP3A5 value from ref 17): 13 fold
- CLint for recombinant CYP3A7 ([4]; substrate depletion, 37°C, pH 7.4): 0.30 µl/min/pmol CYP protein
- substrate of P-glycoprotein (MDR1/ABCB1) [5]: substrate
